# Experimental data published in paper PMC5741288 (Pain Reports, 2016).
# Test system: dermal blood flow (flare)
# Experiment: Topical capsaicin alone, flare response in anesthetized rats
# Format: in vivo, Sprague Dawley rats
# In short: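 Isoflurane-anaesthetised rats had clipped lower abdominal skin and an O-ring placed by a preliminary Doppler image. Capsaicin (0.1–3 mg) or vehicle (30% ethanol, Tween, sterile water) was pipetted into the ring. Dermal blood flow was scanned by laser Doppler imager every 15 min for 120 min. Change from baseline flux was computed every 15 min.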
smiles,measurement,setting,value
COc1cc(CNC(=O)CCCC/C=C/C(C)C)ccc1O [Capsaicin],Flare response,0.1 mg topical,did not produce any increase in flare
same,Flare response,"0.3 mg topical, peaked 30 minutes after application",transient increase in flare
same,Flare response,"1 mg topical, larger concentrations did not increase flare further",greatest amount of flare
